PfG6PD inh: PfG6PD enzyme inhibitors, primary screen, biochemical, fluorescence intensity, uHTS; AID 504690, 2011; glucose-6-phosphate dehydrogenase-6-phosphogluconolactonase (Plasmodium falciparum 3D7); inhibition, % at 20 µM; hit rate 0.78% among 350,000; PfGluPho enzyme, NADPH resazurin-diaphorase fluorescence;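 active = inhibition reaching at least a set limit at 20 µM in the primary screen, cut at about 59% in these data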;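 also: 0% = DMSO wells with substrate and 100% = DMSO wells lacking glucose-6-phosphate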
ABHD5-PLIN5 inh: ABHD5-PLIN5 interaction inhibitors, primary screen, cell lysate, split luciferase complementation, luminescence; Split G. princeps luciferase complementation, 4 h; Perilipin-5 (Homo sapiens) + 1-acylglycerol-3-phosphate O-acyltransferase ABHD5 (Homo …; hit rate 0.78% among 360,000; inhibition, % at 4 µM;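 active = inhibition above the mean inhibition across every tested compound plus 3 SD, cut at about 22% in these data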;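 also: 0% = DMSO only wells and the 100% control is not disclosed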
Beta2AR agonist: beta2AR agonists driving receptor internalization, primary screen, cell-based, FAP fluorogen, flow cytometry. Am2.2-beta2AR cells. response, % (test concentration not listed). hit rate 0.43% among 340,000. AID 504454, 2011;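 active = response above a set limit, near 3 SD of response in nonfluorescent compounds, cut at about 42% in these data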
MC4R antag cAMP: MC4R antagonists of cAMP signaling, primary screen, cell-based, TR-FRET, antagonist arm of biased-ligand search | MC4R-expressing cells, MTII-stimulated cAMP, LANCE TR-FRET | inhibition, % at 6.5 µM | hit rate 0.48% among 360,000 | Melanocortin receptor 4 (Homo sapiens), P32245;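 active = inhibition above its plate's cutoff, the mean of tested wells on that plate plus 3 SD, cut at about 29% in these data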;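 also: 0% = Melanotan II alone and 100% = Melanotan II plus saturating MCL0020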
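system = U2OS cells with stable human MC4R expression | also added = Melanotan II challenge after compound preincubation | dosing = one concentration, 6.5 µM nominal | incubation = compound 30 min, challenge 1 h, detection 1 h | measured by = TR-FRET with Eu-cAMP and labeled anti-cAMP, 671 nm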
MC4R ag barr: MC4R agonists recruiting beta-arrestin, primary screen, cell-based, luminescence, agonist arm of biased-ligand search. Melanocortin receptor 4 (Homo sapiens), P32245. activation, % at 8.9 µM. U2OS MC4R beta-arrestin complementation; percent of melanotan II response, DMSO zero. AID 540308, 2011. hit rate 0.98% among 360,000;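 active = activation above a per-plate cutoff, the mean activation of sample wells on that plate plus 3 SD, cut at about 8% in these data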
Active calls of the source: *; . = no result shown; ! = not confirmed by another sample. Most compounds without a hit are left out; they make up all but 3% or so of the library.

SMILES	PfG6PD inh	ABHD5-PLIN5 inh	Beta2AR agonist	MC4R antag cAMP	MC4R ag barr
Cc1ccc(-n2sc3ccccc3c2=O)cc1S(=O)(=O)N1CCCCC1	127.0*	104.1*	5.3	53.3*	-4.3
O=C(O)CCc1ccc(-c2cccs2)o1	47.5	70.0*	1.6	0.8	-1.9
CC(=O)OC1c2c(ccc3ccc(=O)oc23)OC(C)(C)C1OC(=O)CC(C)C (centres undefined)	-7.9	-6.5	-19.8	3.3	1.7
O=C(COc1ccccc1[N+](=O)[O-])Nc1ccc(NC(=O)c2cc3ccccc3o2)cc1	-5.0	3.2	11.6	-3.8	3.3
Cc1cc2nnn(-c3nnc(-c4ccccc4)c4ccccc34)c2cc1C	-3.6	-2.3	10.9	-1.4	-1.9
CC(C)(C)S(=O)N1Cc2cc(C(=O)NCc3ccc4c(c3)OCO4)nc(-c3cccc(-c4cc5ccccc5o4)c3)c2[C@@H]1CCO (some centres undefined)	.	23.6*	.	.	.
O=C(COC(=O)c1cc([N+](=O)[O-])ccc1Cl)NCCc1ccccc1	5.9	-8.1	15.3	1.8	-2.1
COc1ccc(-c2cc3ccc(OC(C)C(=O)O)cc3oc2=O)cc1 (centres undefined)	-9.5	22.4*	3.5	3.0	-1.8
CC1CCc2c(sc3nc(C(C)(C)C)nc(N4CCN(C(=O)CCl)CC4)c23)C1 (centres undefined)	28.0	17.8	50.4*	23.3	18.9*
Cc1ccc(Sc2ccc(/C=N/O)cc2[N+](=O)[O-])cc1	13.6	4.7	58.2*	-0.9	2.2
CCOc1ccccc1Nc1nnc(SCC(=O)N(C)C2CCS(=O)(=O)C2)s1 (centres undefined)	-1.1	-1.6	-7.1	0.9	-1.3
CSc1nc(=S)c2[nH]c(=S)[nH]c2[nH]1	87.8*	-3.6	-0.5	15.0	-2.8
COCCNC(=O)C1(C)CCCN(CCSc2ccccc2)C1 (centres undefined)	.	4.7	.	-9.2	-1.5
CCN1C(=O)CSC1=Nc1ccc(C(=O)O)cc1	-16.8	0.8	-2.1	12.9	1.2
COCCCNc1cc(C)nc2ccccc12	-2.1	-0.9	0.3	-1.3	-2.8
O=[N+]([O-])c1c(Nc2ccccn2)cc(Cl)c2nonc12	56.1	-8.8	63.2*	-8.0	-5.5
COc1ccc(C(=O)/C=C/C(=O)N(CC(=O)NC2CCCCC2)CC2CCCO2)c(O)c1 (centres undefined)	50.5	65.8*	112.2*	15.1	-5.0
O=C(/C=C/c1ccccc1)NC(=S)Nc1ccc(N2CCOCC2)cc1	6.0	-1.8	-2.7	5.9	14.0*
O=C(Nc1ccc2c(c1)oc1ccccc12)c1ccc2c(c1)OCO2	-15.1	-9.1	0.3	5.0	-0.2
COc1ccccc1N/C(=N/S(=O)(=O)c1ccc(C)cc1)c1ccc(Cl)cc1	-0.3	-9.6	-11.3	29.7*	0.2
COC(=O)CCC(=O)N1CCC(Oc2cccc(C(=O)NCc3ccccn3)c2)CC1	-10.3	-2.6	.	-0.8	0.1
COc1ccc(OC)c(NC(=O)CSc2nc3n[nH]c(C)c3c(=N)n2-c2cccc(Cl)c2C)c1	0.4	9.4	-1.6	9.7	-1.6
O=C1C2C3C=CC(CO)(O3)C2C(=O)N1c1ccccc1-c1ccccc1 (centres undefined)	82.2*	44.8*	55.4*	-2.8	-3.1
CCc1cc(=O)oc2c3c(cc(OCC(=O)NCCCCCC(=O)O)c12)OC(C)(C)CC3	-2.7	-1.4	-4.6	3.9	-0.2
Cc1ccc(-c2nn(-c3ccccc3)cc2CNCc2ccccc2)cc1	12.2	-6.3	40.7	0.3	9.5*
SMILES	PfG6PD inh	ABHD5-PLIN5 inh	Beta2AR agonist	MC4R antag cAMP	MC4R ag barr
CC1(C)CC(=O)C(C=Nc2ccc(Cl)cn2)=C(O)C1	9.9	4.3	-0.5	0.5	-0.9
Cc1cccc(NC(=O)CNC(=O)COc2cccnc2[N+](=O)[O-])c1C	4.2	1.5	1.7	10.0	0.5
COCC(=O)N[C@H]1C=C[C@@H](CC(=O)OC)O[C@@H]1CO	.	-1.2	.	.	.
Cc1c(C(=O)Nc2ccccc2N2CCN(C)CC2)oc2ccc(F)cc12	31.6	22.0*	9.9	-2.2	2.1
CC(=O)Nc1cccc(C(=O)/C=C/c2cccs2)c1	2.5	22.4*	-0.7	1.0	0.4
COc1ccc(Cc2c(-c3ccco3)nc3ccc(Br)cn23)c(C)c1	.	42.6*	.	.	.
CC(=O)C1CCC2C3CC=C4CC(SC(=N)N)CCC4(C)C3CCC12C (centres undefined)	22.8	0.7	17.1	7.2	15.2*
N#C/C(=C\c1cn(Cc2ccc(F)cc2)c2ccccc12)C(=O)NCc1ccco1	8.0	5.8	-4.4	4.8	9.1*
CC(C)(C)c1ccc(/C=C(\c2nc3ccccc3[nH]2)S(=O)(=O)c2ccccc2)cc1	16.0	42.7*	21.1	8.0	-0.5
Cc1c(NC(=O)Nc2cccc(Cl)c2Cl)c(=O)n(-c2ccccc2)n1C	0.9	4.5	-7.6	-3.0	-1.8
CSc1ccc(CN(C)C(C)C(=O)NCc2ccccc2)cc1 (centres undefined)	-10.2	-2.4	-9.1	4.0	-2.1
O=C(Cn1ncc(Cl)c(Cl)c1=O)N1CCc2ccccc21	-5.6	5.5	54.1*	-12.0	2.6
CCOC(=O)C(=O)N1CCC(Cc2ccccc2)CC1	-4.6	-2.1	3.5	13.3	-1.1
CCN(CC(=O)Nc1cc(Cl)ccc1C)c1ncnc2sc(C)c(C)c12	7.5	2.2	-4.2	0.2	-0.5
CN(C)c1nc(C=C(C#N)C#N)c(Cl)n1-c1ccc(F)cc1	7.5	2.1	52.4*	-5.9	-0.4
Cc1cccc(C)c1-n1nnnc1SCSc1nnnn1-c1c(C)cccc1C	-6.5	4.8	-0.4	1.3	8.7*
COCCNc1nc(Oc2cccc(NC(C)=O)c2)c2sc(-c3ccccc3)cc2n1	.	3.3	.	22.8	9.1*
C(=Cc1cccnc1)c1ccncc1	8.7	1.4	3.2	8.0	-1.8
O=C(NNc1c2ccccc2nc2ccccc12)C12CC3CC(CC(C3)C1)C2	15.6	-1.8	44.8*	23.3	-0.4
CC12CC3(C)CC(C)(C1)CC(C(=O)NC(=S)N1CCOCC1)(C2)C3	14.6	-10.5	-1.4	7.4	8.7*
CC1=CC2=NC(=O)/C(=C/c3cccn3Cc3ccccc3)C(=N)N2O1	-8.9	8.4	-3.3	11.9	-1.9
Cc1nnc(NC(=O)C2CCN(S(=O)(=O)c3ccc(F)c(F)c3)CC2)o1	-2.2	2.5	-5.1	-1.5	-0.4
O=C(COC(=O)/C=C/c1ccccc1[N+](=O)[O-])Nc1ccc(OCc2ccccc2)cc1	-12.4	2.9	5.6	-5.1	9.2*
O=C(CCl)N(c1ccccc1)c1ccccc1	0.3	7.3	2.8	16.2	2.0

High-throughput results from PubChem.
